Experiment [1] addresses T1, Aurora kinase A (Homo sapiens, UniProt O14965).
T1 sequence (O14965 whole entry): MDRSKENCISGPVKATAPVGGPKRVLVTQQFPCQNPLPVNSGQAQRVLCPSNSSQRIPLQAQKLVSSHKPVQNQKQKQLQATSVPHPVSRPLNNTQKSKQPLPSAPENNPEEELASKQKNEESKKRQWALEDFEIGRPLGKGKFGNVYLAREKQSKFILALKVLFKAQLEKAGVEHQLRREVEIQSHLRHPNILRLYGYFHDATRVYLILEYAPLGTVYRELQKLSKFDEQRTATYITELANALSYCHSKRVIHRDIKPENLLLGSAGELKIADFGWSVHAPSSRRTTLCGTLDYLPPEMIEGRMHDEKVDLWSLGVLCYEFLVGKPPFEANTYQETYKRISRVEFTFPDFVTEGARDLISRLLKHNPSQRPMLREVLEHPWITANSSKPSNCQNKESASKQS
The experiment is described as follows: Inhibition of human recombinant aurora A kinase.

Experiment [2] has as its target Aurora kinase B (Homo sapiens, UniProt Q96GD4). The experiment is described as follows: Inhibition of human recombinant aurora B kinase. In a few lines:
(§1)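 Recombinant human Aurora kinase (A, B or C); myelin basic protein substrate (1 mg/mL) with 15 µM [γ-33P]ATP in buffer C (25 mM Mops pH 7.2, 60 mM β-glycerophosphate, 15 mM p-nitrophenylphosphate, 5 mM EGTA, 15 mM MgCl2, 1 mM DTT, 1 mM vanadate, 1 mM phenylphosphate), 30 min at 30 °C. Stopped by spotting on P81 paper, washed in 1% phosphoric acid, scintillation counted. IC50 from dose-response curves over various concentrations.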

The target of experiment [3] is T2, Aurora kinase C (Homo sapiens, UniProt Q9UQB9).
T2 sequence (Q9UQB9 whole entry): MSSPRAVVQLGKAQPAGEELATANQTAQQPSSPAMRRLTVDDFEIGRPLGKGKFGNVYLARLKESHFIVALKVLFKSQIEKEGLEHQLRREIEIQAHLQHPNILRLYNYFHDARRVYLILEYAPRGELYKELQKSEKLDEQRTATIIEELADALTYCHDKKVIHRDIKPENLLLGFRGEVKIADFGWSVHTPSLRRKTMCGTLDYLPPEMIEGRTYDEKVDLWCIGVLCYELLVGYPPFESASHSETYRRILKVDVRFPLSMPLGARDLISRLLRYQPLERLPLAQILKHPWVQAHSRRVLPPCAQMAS
The experiment is described as follows: Inhibition of human recombinant aurora C kinase. In a few lines: as §1

Chain of Aurora kinase B (Q96GD4 whole entry): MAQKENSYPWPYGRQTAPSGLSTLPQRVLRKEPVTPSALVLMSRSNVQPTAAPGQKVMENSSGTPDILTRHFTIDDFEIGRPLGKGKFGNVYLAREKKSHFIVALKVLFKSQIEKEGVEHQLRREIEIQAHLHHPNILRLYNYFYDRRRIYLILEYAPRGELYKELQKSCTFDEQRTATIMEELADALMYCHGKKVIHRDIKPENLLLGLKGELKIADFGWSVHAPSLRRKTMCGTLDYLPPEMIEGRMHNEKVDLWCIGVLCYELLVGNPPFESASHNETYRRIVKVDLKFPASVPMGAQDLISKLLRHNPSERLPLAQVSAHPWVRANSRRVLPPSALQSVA

As usually defined, the IC50 is the concentration that inhibits the measured activity by half. `O=Nc1c(-c2c(O)[nH]c3c(I)cccc23)[nH]c2ccccc12`: the IC50 in experiment [1] was > 100 µM; in experiment [2], 10 µM; in experiment [3], 0.6 µM.

Regarding `CC(=O)O/N=C1\C(c2c(O)[nH]c3ccccc23)=Nc2ccccc21`, the IC50 in experiment [1] came to 2.3 µM; in experiment [2], 2.1 µM; in experiment [3], 0.7 µM.

Take `O=C1C(c2c(O)[nH]c3c(F)cccc23)=Nc2ccccc21`: the IC50 in experiment [1], in experiment [2] and in experiment [3] was > 100 µM in each case.

With `CO/N=C1\C(c2c(O)[nH]c3ccccc23)=Nc2ccccc21`, the results for the IC50 in experiment [1], in experiment [2] and in experiment [3] were 4.3 µM, 3 µM and 0.4 µM, respectively.

With `O=Nc1c(-c2c(O)[nH]c3c(F)cccc23)[nH]c2ccccc12`, the IC50 in experiment [1] is 2 µM; in experiment [2], 7 µM; in experiment [3] it was 1 µM.

Turning to `O=Nc1c(-c2c(O)[nH]c3c(Cl)cccc23)[nH]c2ccccc12`, the 50% inhibitory concentration (IC50) in experiment [1] was > 100 µM; in experiment [2], 8 µM; in experiment [3] it was 0.9 µM.

For `O=C1C(c2c(O)[nH]c3c(Br)cccc23)=Nc2ccccc21`, the IC50 in experiment [1], in experiment [2] and in experiment [3] was > 100 µM throughout.

On to `CO/N=C1\C(=C2\C(=O)Nc3c(Br)cccc32)Nc2ccccc21`, for which the half-maximal inhibitory concentration (IC50) in experiment [1], in experiment [2] and in experiment [3] was > 100 µM throughout.

On to `CO/N=C1\C(=C2\C(=O)Nc3c(Cl)cccc32)Nc2ccccc21`, for which the IC50 in experiment [1], in experiment [2] and in experiment [3] was > 100 µM in each case.

`CC(=O)O/N=C1\C(=C2\C(=O)Nc3c(F)cccc32)Nc2ccccc21`: the IC50 in experiment [1] stood at 20 µM; in experiment [2], 8 µM; in experiment [3], 1 µM.

For the molecule `CO/N=C1\C(=C2\C(=O)Nc3c(I)cccc32)Nc2ccccc21`, the IC50 in experiment [1], in experiment [2] and in experiment [3] was > 100 µM each time.

On to `O=Nc1c(-c2c(O)[nH]c3c(Br)cccc23)[nH]c2ccccc12`, for which the results for the IC50 in experiment [2] and in experiment [3] were 4.6 µM and 0.7 µM, respectively.

Take `O=C1C(c2c(O)[nH]c3c(Cl)cccc23)=Nc2ccccc21`: the IC50 in experiment [1], in experiment [2] and in experiment [3] was > 100 µM throughout.

As for `O=C1C(c2c(O)[nH]c3c(I)cccc23)=Nc2ccccc21`, the IC50 in experiment [1], in experiment [2] and in experiment [3] was > 100 µM throughout.

As for `CC(=O)O/N=C1\C(=C2\C(=O)Nc3c(I)cccc32)Nc2ccccc21`, the IC50 is > 100 µM in experiment [1], > 100 µM in experiment [2] and 28 µM in experiment [3].

In the case of `CC(=O)O/N=C1\C(=C2\C(=O)Nc3c(Br)cccc32)Nc2ccccc21`, the IC50 in experiment [1] was > 100 µM; in experiment [2] it was 20 µM; in experiment [3], 4.5 µM.

Turning to `CC(=O)O/N=C1\C(=C2\C(=O)Nc3c(Cl)cccc32)Nc2ccccc21`, the IC50 in experiment [1], in experiment [2] and in experiment [3] was > 100 µM throughout.

Take `CO/N=C1\C(=C2\C(=O)Nc3c(F)cccc32)Nc2ccccc21`: the IC50 in experiment [1], in experiment [2] and in experiment [3] was > 100 µM throughout.

Regarding `O=C1Nc2cc(Br)ccc2/C1=C1/Nc2ccccc2/C1=N\O` [6BIO], the IC50 in experiment [2] turned out to be 0.9 µM; in experiment [3], 0.2 µM.

Take `O=Nc1c(-c2c(O)[nH]c3ccccc23)[nH]c2ccccc12` [INDIRUBIN-3-MONOXIME]: the IC50 came to 4 µM in experiment [1], 2.3 µM in experiment [2] and 0.3 µM in experiment [3].

Values taken from ChEMBL document CHEMBL1148731, “An integrated computational approach to the phenomenon of potent and selective inhibition of aurora kinases B and C by a series of 7-substituted indirubins” (J Med Chem, 2007).
